Data set [1] is described as follows: Cell cycle arrest in mouse 3T3L1 cells assessed as number of cells at G0/G1 phase at 0.3 uM after 24 hrs by flow cytometry (reference value: 37.6%). The class given is functional, cell-based. The settings on record: 3T3-L1. For orientation: A flow cytometer gives signals particle by particle.
Data set [2] in a line: Downregulation of ACC level in mouse 3T3L1 cells after 6 days by western blot analysis. The data set is classed as functional, cell-based. Conditions: 3T3-L1. The essentials:
(§1)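 3T3-L1 preadipocytes incubated in adipogenic cocktail with or without compound (0.3, 1.0, 3.0 µM) for the stated periods. Protein levels measured by Western blot (RIPA lysis, PVDF, BSA block, primary 16 h at 4 °C, HRP secondary), normalized to GAPDH/Tubulin and expressed relative to controls; n = 3.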
On the technique in general: A western blot detects proteins with antibodies after separation by electrophoresis.

Data set [3] is described as follows: Decrease in triglyceride level in mouse 3T3L1 cells at 1 uM measured during 6 to 9 days by oil red O staining based microscopic analysis. The data set is classed as functional, cell-based. Conditions: 3T3-L1. Put shortly: (§2)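 3T3-L1 cells given 1 µM compound during day 0-3, 0-6, 0-9, 3-6, 3-9 or 6-9 of differentiation. On Day 9, intracellular lipid measured by TG assay (Triton lysate, GPO-POD kit, per protein) and by Oil Red O staining with microscopy; n = 3.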

Data set [4] in a line: Cell cycle arrest in mouse 3T3L1 cells assessed as number of cells at S phase at 1 uM after 24 hrs by flow cytometry (reference value: 18.1%). The data set is classed as functional, cell-based. The settings on record: 3T3-L1.
Data set [5] concerns 3T3-L1. As to the kind of experiment: Induction of apoptosis in mouse 3T3L1 cells assessed as viable cells at 3 uM after 24 hrs by annexin-V-FITC and PI staining based flow cytometry (reference value: 98.95%). Conditions: 3T3-L1, 24 h, read-out: Activity. The class given is functional.
Data set [6] is described as follows: Downregulation of C/EBP alpha mRNA level in mouse 3T3L1 cells at 3 uM after 24 hrs by RT-PCR analysis. The class given is functional, cell-based. The settings on record: 3T3-L1. The essentials: (§3)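 3T3-L1 preadipocytes in adipogenic cocktail with compound (0.3-3.0 µM; 3 µM for the 2 h and 24 h time course). Total RNA extracted, cDNA made from 1 µg RNA with oligo primer, then PCR: 95 °C 10 min, 35 cycles of 95 °C 30 s, annealing 45 s, 72 °C 1 min, final 72 °C 10 min. Normalized to actin; n = 3.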

Data set [7] deals with T1, Serine/threonine-protein kinase STK11 (Mus musculus) (UniProt Q9WTK7).
T1 sequence (whole entry): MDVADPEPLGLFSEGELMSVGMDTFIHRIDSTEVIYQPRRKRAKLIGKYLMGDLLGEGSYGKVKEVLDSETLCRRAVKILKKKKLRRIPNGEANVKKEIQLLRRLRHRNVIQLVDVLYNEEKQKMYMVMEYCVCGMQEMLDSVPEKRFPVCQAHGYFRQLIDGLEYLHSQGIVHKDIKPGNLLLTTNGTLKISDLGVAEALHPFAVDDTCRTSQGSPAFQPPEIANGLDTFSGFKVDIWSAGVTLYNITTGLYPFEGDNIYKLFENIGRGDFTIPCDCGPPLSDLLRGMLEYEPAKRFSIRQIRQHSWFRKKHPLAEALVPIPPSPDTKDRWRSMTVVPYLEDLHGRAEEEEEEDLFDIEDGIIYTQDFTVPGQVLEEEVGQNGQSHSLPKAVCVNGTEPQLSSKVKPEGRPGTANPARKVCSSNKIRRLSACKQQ
As to the kind of experiment: Activation of LKB1-mediated ACC in mouse 3T3L1 cells assessed as increase in phophorylated ACC level at 3 uM after 3 days by western blot analysis. The data set is classed as cell-based. Conditions: 3T3-L1.

Data set [8] can be described thus: Decrease in triglyceride accumulation in mouse 3T3L1 cells at 1 uM for 3 days oil red O staining based microscopic analysis. The settings on record: 3T3-L1. The data set is classed as functional, cell-based. The essentials: (§4)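 3T3-L1 cells differentiated from 2 days post-confluence with IBMX/dexamethasone/insulin cocktail for 3 days, then insulin medium to Day 6. Compounds at 1 and 10 µM added Day 0 for 3 days. Triglyceride read on Day 6 with Oil Red O (formaldehyde fixation, 30 min stain, isopropanol extraction, OD 510 nm); n = 3.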

Data set [9] can be described thus: Downregulation of C/EBP delta mRNA level in mouse 3T3L1 cells at 3 uM after 2 and 24 hrs by RT-PCR analysis. The settings on record: 3T3-L1. The class given is functional, cell-based. The essentials:
as §3

In data set [10] the test system is HepG2. As to the kind of experiment: Decrease in triglyceride level in human HepG2 cells after 24 hrs by GPO-POD assay in presence of 0.5 mM oleic acid sodium. The data set is classed as functional, cell-based. Put shortly: (§5)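 HepG-2 cells seeded, then after 24 h exposed to 0.5 mM oleic acid sodium plus compound (1 µM; dose series up to 10 µM) for 24 h, DMSO vehicle. Cells lysed in 0.2% Triton X-100 for 1 h, sonicated, centrifuged. Triglyceride measured by GPO-POD kit and cholesterol by kit, both normalized to BCA protein; n = 3.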

Data set [11] is described as follows: Downregulation of C/EBP delta mRNA level in mouse 3T3L1 cells at 0.3 to 3 uM after 24 hrs by RT-PCR analysis. The data set is classed as functional, cell-based. The settings on record: 3T3-L1. The essentials:
as §3

The subject of data set [12] is 3T3-L1. As to the kind of experiment: Induction of apoptosis in mouse 3T3L1 cells assessed as late apoptotic cells at 3 uM after 24 hrs by annexin-V-FITC and PI staining based flow cytometry (reference value: 0.03%). The data set is classed as functional.
Data set [13] in a line: Upregulation of LKB1 expression in mouse 3T3L1 cells at 3 uM after 2 and 24 hrs by western blot analysis. The data set is classed as functional, cell-based. The settings on record: 3T3-L1. Put shortly:
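During 3T3-L1 differentiation with adipogenic cocktail, cells were treated with 3 µM compound for 10 min, 2 h or 24 h. Lysates in RIPA with protease/phosphatase inhibitors were run on SDS-PAGE and Western blotted. Proteins were normalized to GAPDH and expressed relative to the 10 min DMSO group, which was set at 100%; n = 3 independent experiments.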

Data set [14] is described as follows: Decrease in triglyceride accumulation in mouse 3T3L1 cells at 10 uM for 3 days oil red O staining based microscopic analysis. The class given is functional, cell-based. Conditions: 3T3-L1. Put shortly:
as §4

The nature of data set [15]: Cell cycle arrest in mouse 3T3L1 cells assessed as number of cells at G0/G1 phase at 1 uM after 24 hrs by flow cytometry (reference value: 37.6%). The class given is functional, cell-based. Conditions: 3T3-L1.
Data set [16] can be described thus: Cell cycle arrest in mouse 3T3L1 cells assessed as number of cells at G0/G1 phase at 3 uM after 24 hrs by flow cytometry (reference value: 37.6%). The class given is functional, cell-based. Conditions: 3T3-L1.
The nature of data set [17]: Decrease in triglyceride level in mouse 3T3L1 cells at 1 uM measured during 0 to 3 days by oil red O staining based microscopic analysis. The data set is classed as functional, cell-based. The settings on record: 3T3-L1. Put shortly:
as §2

Data set [18] in a line: Cell cycle arrest in mouse 3T3L1 cells assessed as number of cells at G2/M phase at 0.3 uM after 24 hrs by flow cytometry (reference value: 37.2%). The class given is functional, cell-based. Conditions: 3T3-L1.
Data set [19] in a line: Downregulation of C/EBP beta mRNA level in mouse 3T3L1 cells at 3 uM after 2 and 24 hrs by RT-PCR analysis. The data set is classed as functional, cell-based. Conditions: 3T3-L1. Put shortly:
as §3

Data set [20] relates to 3T3-L1. In words: Induction of apoptosis in mouse 3T3L1 cells assessed as early apoptotic cells at 3 uM after 24 hrs by annexin-V-FITC and PI staining based flow cytometry (reference value: 0.56%). The data set is classed as functional.
Data set [21] concerns HepG2. In words: Decrease in triglyceride level in human HepG2 cells at 10 uM after 24 hrs by GPO-POD assay in presence of 0.5 mM oleic acid sodium. The class given is functional. The essentials: as §5
The nature of data set [22]: Cytotoxicity against mouse 3T3L1 cells preadipocytes assessed as cell viability at 1 to 10 uM for 24, 48 and 72 hrs by LDH release assay relative to control. The settings on record: 3T3-L1 preadipocyte cells.
A short description of data set [23]: Downregulation of C/EBP alpha level in mouse 3T3L1 cells at 0.3 to 3 uM after 3 days by western blot analysis. The data set is classed as functional, cell-based. Conditions: 3T3-L1. Put shortly:
as §1

Calls of active or inactive are those of the source. The calls are words filed in the database; no cut-off is given here.

On to `O=Cc1c(-c2nc(NCCN3CCCC3)c3ccccc3n2)[nH]c2ccccc12`, for which the Activity in data set [1] was determined as 51.8%; in [4], 5.2%; in the data set on 3T3-L1 [12] it was 0.42%; in data set [15], 42.9%; in [16], 33.5%; in data set [18] it was 40.2%. The Activity in the data set on 3T3-L1 [20] was 0.39%. In addition, the inhibition (commonly the relative decrease from the control value, in per cent) is “Dose-dependent effect” in data set [2]; 60% in [3]; 87.6% in [8]; “Dose-dependent effect” with HepG2 [10]; 94.9% in data set [14]; 85% in data set [17]. The viability at 3 µM with 3T3-L1 [5] amounted to 97.7%. Moreover, the inhibition entry in data set [6], in data set [9], in [11], in data set [19] and in data set [23] was “Active” in each case. The outcome in [7] and in data set [13] was Active. The “inhibition (INH)” value with HepG2 [21] stood at 32%. Besides, the viability at 72 h, 10 µM in [22] was 83%.

These data come from ChEMBL document CHEMBL3734704, “Synthesis and Biological Evaluation of Novel Bouchardatine Derivatives as Potential Adipogenesis/Lipogenesis Inhibitors for Antiobesity Treatment” (J Med Chem, 2015).
